Calls of active or inactive are those of the source. No cut-off for these calls is given here.
How the values were obtained:
[1] = test system: Respiratory syncytial virus; assay: Antiviral activity against RSV infected in human A549 cells assessed as reduction in viral titer at 10 uM incubated for 15 hrs by immunostaining analysis; assay type: functional
Procedure, shortened: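 RSV long strain (propagated in HEp-2, sucrose-gradient purified) infected A549 cells at MOI 1 for 2 h. Inoculum removed, then compound at 10 μM for 15 h. Progeny virus titred by immunostaining in HEp-2 cells with biotin-conjugated goat anti-RSV antibody. Log reduction = log10 mean titer of vehicle-treated cells minus log10 mean titer with compound.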

A549 [2] = assay: Cytotoxicity against human A549 cells assessed as reduction in cell viability incubated for 15 hrs by trypan blue assay; conditions: a549, 15 h
SAEC [3] = assay: Antiinflammatory activity against in human SAEC cells assessed as reduction in RSV-induced MIP-1beta production at 10 uM incubated for 4 hrs by immunoassay; assay type: functional, cell-based
Procedure, shortened: (§1)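 Primary small airway epithelial cells infected with RSV long strain at MOI 5. Virus removed at 2 h, then 10 μM compound added. Supernatant collected 4 h post-treatment. Cytokines/chemokines quantified with a multiplex human profiling bead kit (Bio-Plex).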

A549 [4] = assay: Antiinflammatory activity against in human A549 cells assessed as reduction in RSV-induced NF-kappaB mRNA expression at 10 uM incubated for 4 hrs by qRT-PCR analysis; assay type: functional, cell-based
A549 [5] = assay: Antiinflammatory activity against in human A549 cells transfected with PRDIII-I-Luc and IRF-3-Luc assessed as reduction in RSV-induced IRF3 activation at 10 uM incubated for 15 hrs by luciferase reporter gene assay; assay type: functional, cell-based
Procedure, shortened: (§2)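 A549 cells transfected in triplicate with luciferase plasmids, either NF-κB-Luc or IRF-3-site reporters. At 20 h post-transfection, infected with RSV (MOI 1). Virus removed at 2 h, then 10 μM compound added for 15 h. Cells then harvested and lysed for luciferase activity.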

A549 [6] = assay: Antiinflammatory activity against in human A549 cells transfected with NF-kappaB-Luc assessed as reduction in RSV-induced NF-kappaB activation at 10 uM incubated for 15 hrs by luciferase reporter gene assay; assay type: functional, cell-based; procedure, shortened: as §2
A549 [7] = assay: Antiinflammatory activity against in human A549 cells assessed as reduction in RSV-induced IRF3 mRNA expression at 10 uM incubated for 4 hrs by qRT-PCR analysis; assay type: functional, cell-based
[8] = test system: Respiratory syncytial virus; assay: Antiviral activity against RSV infected in human A549 cells assessed as reduction in viral genome copies at 10 uM measured after 15 hrs by RT-qPCR analysis
[9] = test system: Respiratory syncytial virus; assay: Antiviral activity against RSV infected in human A549 cells assessed as reduction in viral RNA at 10 uM measured upto 24 hrs by qRT-PCR analysis; assay type: functional, organism-based; conditions: time hrs <=24
Procedure, shortened: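 A549 cells infected with RSV (MOI 1), then given 10 μM compound. RSV genome copies in cells quantified by RT-qPCR at 6, 15 and 24 h post-treatment. A fusion inhibitor served as a reference control.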

SAEC [10] = assay: Antiinflammatory activity against in human SAEC cells assessed as reduction in RSV-induced IL-6 production at 10 uM incubated for 4 hrs by immunoassay; assay type: functional, cell-based; procedure, shortened: as §1
SAEC [11] = assay: Antiinflammatory activity against in human SAEC cells assessed as reduction in RSV-induced TNF-alpha production at 10 uM incubated for 4 hrs by immunoassay; assay type: functional, cell-based; procedure, shortened: as §1
[12] = molecular target: T1, Nuclear factor NF-kappa-B complex (Homo sapiens) (UniProt Q00653+P19838+Q04206); assay: Inhibition of TNF-alpha-induced NF-kappaB (unknown origin) transfected in human HEK293 cells co-transfected with NF-kappaB-Luc gene incubated for 4 hrs by luciferase reporter gene; assay type: cell-based
Procedure, shortened: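 HEK-293 cells transiently transfected with NF-κB luciferase reporter. At 15 h post-transfection, stimulated with 10 ng/ml TNF-α in the presence of compound. Luciferase activity then measured.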

[13] = molecular target: T1, Nuclear factor NF-kappa-B complex (Homo sapiens); assay: Inhibition of NF-kappaB in human A549 cells assessed as reduction in p65 Ser276 phosphorylation at 10 uM measured after 15 hrs by Western blot analysis; assay type: cell-based
Procedure, shortened: (§3)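 A549 cells infected or mock-infected with RSV (MOI 1), then treated with 10 μM compound for 15 h. Nuclear extracts prepared and analysed by western blot after SDS-PAGE and PVDF transfer. β-actin as loading control.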

[14] = molecular target: Interferon regulatory factor 3 (Homo sapiens) (UniProt Q14653); assay: Inhibition of IRF3 in RSV-infected human A549 cells assessed as reduction in IRF3 nuclear translocation at 10 uM measured upto 15 hrs by Western blot analysis; conditions: time hrs <=15
[15] = molecular target: T1, Nuclear factor NF-kappa-B complex (Homo sapiens); assay: Inhibition of NF-kappaB in human A549 cells assessed as reduction in p65 Ser276 phosphorylation at 10 uM measured after 4 hrs by Western blot analysis; assay type: cell-based
Procedure, shortened: (§4)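 A549 cells infected or mock-infected with RSV (MOI 5), then treated with 10 μM compound for 4 h. Nuclear extracts (or total lysates) prepared, resolved by SDS-PAGE, transferred to PVDF, and probed by western blot. β-actin as loading control.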

[16] = test system: Respiratory syncytial virus; assay: Antiviral activity against RSV infected in human A549 cells assessed as reduction in viral N protein at 10 uM incubated for 15 hrs by Western blot analysis; assay type: functional, organism-based
Procedure, shortened: (§5)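 A549 cells infected with RSV (MOI 1) and treated with 10 μM compound for 15 h. Viral proteins detected by western blot of lysates using anti-RSV or anti-F antibodies, with β-actin as loading control. Membranes blocked in 5% milk in TBS-Tween 20.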

[17] = molecular target: T1, Nuclear factor NF-kappa-B complex (Homo sapiens); assay: Inhibition of NF-kappaB in human A549 cells assessed as reduction in p65 Ser536 phosphorylation at 10 uM measured after 4 hrs by Western blot analysis; assay type: cell-based; procedure, shortened: as §4
[18] = test system: Respiratory syncytial virus; assay: Antiviral activity against RSV infected in human A549 cells assessed as reduction in viral matrix protein at 10 uM incubated for 15 hrs by Western blot analysis; assay type: functional, organism-based; procedure, shortened: as §5
[19] = test system: Respiratory syncytial virus; assay: Antiviral activity against RSV infected in human A549 cells assessed as reduction in viral titer at 2.5 uM incubated for 15 hrs by immunostaining analysis; assay type: functional
Procedure, shortened: (§6)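 Dose-response: A549 cells infected with RSV long strain at MOI 1, then treated with a range of compound concentrations for 15 h. Total virus harvested and titred by immunostaining in HEp-2 cells with biotin-conjugated goat anti-RSV antibody. Reduction expressed as log decrease in titer relative to vehicle (DMSO) control.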

[20] = test system: Respiratory syncytial virus; assay: Antiviral activity against RSV infected in human A549 cells assessed as reduction in viral phosphoprotein at 10 uM incubated for 15 hrs by Western blot analysis; assay type: functional, organism-based; procedure, shortened: as §5
[21] = molecular target: T1, Nuclear factor NF-kappa-B complex (Homo sapiens); assay: Inhibition of NF-kappaB in human A549 cells assessed as reduction in p65 nuclear translocation at 10 uM measured after 4 hrs by Western blot analysis; assay type: cell-based; procedure, shortened: as §4
[22] = molecular target: T2, Interferon regulatory factor 3 (Homo sapiens) (UniProt Q14653); assay: Inhibition of poly I:C-induced IRF3 (unknown origin) transfected in human HEK293 cells co-transfected with IRF3-Luc gene incubated for 4 hrs by luciferase reporter gene; assay type: cell-based
T2 sequence (whole entry): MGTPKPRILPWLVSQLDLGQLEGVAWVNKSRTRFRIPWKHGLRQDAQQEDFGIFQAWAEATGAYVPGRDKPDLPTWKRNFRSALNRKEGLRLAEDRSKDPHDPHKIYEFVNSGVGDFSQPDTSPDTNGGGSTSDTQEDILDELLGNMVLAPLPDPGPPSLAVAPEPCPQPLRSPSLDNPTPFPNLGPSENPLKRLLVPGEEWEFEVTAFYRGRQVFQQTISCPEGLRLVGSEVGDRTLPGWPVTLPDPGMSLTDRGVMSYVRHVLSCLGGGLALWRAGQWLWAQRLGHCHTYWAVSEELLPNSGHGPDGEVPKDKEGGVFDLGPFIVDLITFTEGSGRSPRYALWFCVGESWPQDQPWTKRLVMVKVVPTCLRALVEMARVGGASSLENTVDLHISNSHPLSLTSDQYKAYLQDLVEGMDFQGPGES
Procedure, shortened: (§7)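 HEK-293 cells transiently transfected with IRF-3 or NF-κB luciferase reporter. At 15 h post-transfection, cells transfected with Poly I:C in the presence of compound. Luciferase activity then measured.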

[23] = molecular target: T1, Nuclear factor NF-kappa-B complex (Homo sapiens); assay: Inhibition of NF-kappaB in human A549 cells assessed as reduction in p65 Ser536 phosphorylation at 10 uM measured after 15 hrs by Western blot analysis; assay type: cell-based; procedure, shortened: as §3
[24] = molecular target: Interferon regulatory factor 3 (Homo sapiens) (UniProt Q14653); assay: Inhibition of IRF3 in RSV-infected human A549 cells assessed as reduction in IRF3 Ser396 phosphorylation at 10 uM measured upto 15 hrs by Western blot analysis; conditions: time hrs <=15
[25] = molecular target: T1, Nuclear factor NF-kappa-B complex (Homo sapiens); assay: Inhibition of NF-kappaB in human A549 cells assessed as reduction in p65 nuclear translocation at 10 uM measured after 15 hrs by Western blot analysis; assay type: cell-based; procedure, shortened: as §3
[26] = test system: Respiratory syncytial virus; assay: Antiviral activity against RSV infected in human A549 cells assessed as reduction in viral titer at 7.5 uM incubated for 15 hrs by immunostaining analysis; assay type: functional; procedure, shortened: as §6
[27] = molecular target: T1, Nuclear factor NF-kappa-B complex (Homo sapiens); assay: Inhibition of poly I:C-induced NF-kappaB (unknown origin) transfected in human HEK293 cells co-transfected with NF-kappaB-Luc gene incubated for 4 hrs by luciferase reporter gene; assay type: cell-based; procedure, shortened: as §7

T1 sequence (P19838 whole entry, looked up): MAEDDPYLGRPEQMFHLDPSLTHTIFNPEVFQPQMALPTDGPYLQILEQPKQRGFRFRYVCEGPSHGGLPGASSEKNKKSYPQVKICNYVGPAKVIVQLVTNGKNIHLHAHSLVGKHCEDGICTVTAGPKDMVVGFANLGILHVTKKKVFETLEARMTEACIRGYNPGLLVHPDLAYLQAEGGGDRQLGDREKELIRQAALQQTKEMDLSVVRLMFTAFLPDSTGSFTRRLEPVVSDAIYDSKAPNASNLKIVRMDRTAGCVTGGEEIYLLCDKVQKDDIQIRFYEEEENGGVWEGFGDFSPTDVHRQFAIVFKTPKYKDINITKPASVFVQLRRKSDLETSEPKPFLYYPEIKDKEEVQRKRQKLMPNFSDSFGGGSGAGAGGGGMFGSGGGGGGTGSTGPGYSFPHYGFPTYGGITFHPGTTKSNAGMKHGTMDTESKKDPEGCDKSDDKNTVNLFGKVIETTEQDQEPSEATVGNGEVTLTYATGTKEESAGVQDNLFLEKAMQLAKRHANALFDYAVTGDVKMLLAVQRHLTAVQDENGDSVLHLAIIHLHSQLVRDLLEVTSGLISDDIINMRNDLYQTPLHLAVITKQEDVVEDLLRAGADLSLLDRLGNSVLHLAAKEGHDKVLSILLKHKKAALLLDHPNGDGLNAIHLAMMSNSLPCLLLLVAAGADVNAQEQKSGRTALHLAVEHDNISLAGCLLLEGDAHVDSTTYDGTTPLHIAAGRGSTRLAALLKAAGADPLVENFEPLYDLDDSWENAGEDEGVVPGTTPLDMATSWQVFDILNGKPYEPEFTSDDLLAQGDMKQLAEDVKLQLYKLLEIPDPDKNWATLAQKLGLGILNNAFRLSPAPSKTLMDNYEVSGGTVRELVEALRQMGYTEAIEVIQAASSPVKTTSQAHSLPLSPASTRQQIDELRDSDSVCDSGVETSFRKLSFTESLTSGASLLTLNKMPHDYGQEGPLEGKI
T1 sequence (Q00653 whole entry, looked up): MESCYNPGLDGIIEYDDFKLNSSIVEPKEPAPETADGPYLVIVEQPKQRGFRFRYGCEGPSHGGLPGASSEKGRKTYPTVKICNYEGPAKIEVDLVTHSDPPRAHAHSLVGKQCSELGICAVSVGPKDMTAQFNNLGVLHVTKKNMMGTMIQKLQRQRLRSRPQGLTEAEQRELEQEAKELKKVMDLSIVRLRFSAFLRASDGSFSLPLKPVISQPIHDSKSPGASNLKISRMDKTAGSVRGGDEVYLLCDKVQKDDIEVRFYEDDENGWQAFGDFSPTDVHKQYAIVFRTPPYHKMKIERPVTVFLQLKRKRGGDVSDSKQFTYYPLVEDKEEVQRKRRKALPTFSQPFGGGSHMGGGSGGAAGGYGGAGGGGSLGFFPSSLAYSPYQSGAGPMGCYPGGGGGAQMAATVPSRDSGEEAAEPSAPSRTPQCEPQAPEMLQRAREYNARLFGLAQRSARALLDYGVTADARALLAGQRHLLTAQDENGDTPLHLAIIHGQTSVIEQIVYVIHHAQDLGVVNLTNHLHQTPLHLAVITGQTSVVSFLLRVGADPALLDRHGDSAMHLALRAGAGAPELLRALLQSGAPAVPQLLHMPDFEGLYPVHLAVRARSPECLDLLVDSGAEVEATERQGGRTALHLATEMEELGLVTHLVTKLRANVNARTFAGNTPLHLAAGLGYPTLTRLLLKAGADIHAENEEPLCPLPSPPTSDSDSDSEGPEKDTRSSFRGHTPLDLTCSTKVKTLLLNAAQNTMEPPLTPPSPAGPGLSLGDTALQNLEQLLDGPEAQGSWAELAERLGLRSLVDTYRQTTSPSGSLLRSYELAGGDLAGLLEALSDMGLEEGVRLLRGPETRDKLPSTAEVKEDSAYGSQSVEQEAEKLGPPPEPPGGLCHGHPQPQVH
T1 sequence (Q04206 whole entry, looked up): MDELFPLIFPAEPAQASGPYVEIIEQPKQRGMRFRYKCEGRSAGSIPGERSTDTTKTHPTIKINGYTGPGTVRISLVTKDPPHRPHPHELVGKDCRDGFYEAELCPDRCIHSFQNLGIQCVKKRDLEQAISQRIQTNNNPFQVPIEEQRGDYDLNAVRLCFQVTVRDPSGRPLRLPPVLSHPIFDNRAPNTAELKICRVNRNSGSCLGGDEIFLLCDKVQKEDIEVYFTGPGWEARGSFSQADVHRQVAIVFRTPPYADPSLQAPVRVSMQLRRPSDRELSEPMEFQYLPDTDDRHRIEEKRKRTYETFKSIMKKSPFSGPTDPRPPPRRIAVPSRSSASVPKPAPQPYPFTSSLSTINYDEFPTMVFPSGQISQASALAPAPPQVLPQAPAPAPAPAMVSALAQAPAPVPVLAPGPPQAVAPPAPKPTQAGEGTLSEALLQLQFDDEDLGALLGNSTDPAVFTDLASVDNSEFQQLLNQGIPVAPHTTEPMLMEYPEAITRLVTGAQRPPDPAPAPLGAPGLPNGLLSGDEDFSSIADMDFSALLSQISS

SMILES | log(activity) [1] | CC50 (A549 [2]) [µM] | inhibition (A549 [4]) | inhibition (A549 [5]) | inhibition (A549 [6]) | inhibition (A549 [7]) | further results
O=C(Nc1ccc(NCC2CCCC2)cc1Cl)c1cc(Cl)ccc1O | 1.42 | 141 | – | – | – | – | –
CC(=O)Nc1ccc(NC(=O)c2cc(Cl)ccc2O)c(Cl)c1 | 0.09 | – | – | – | – | – | –
O=C(Nc1ccc(NCc2ccccc2)cc1Cl)c1cc(Cl)ccc1O | 1.53 | 81.3 | – | – | – | – | –
Nc1ccc(NC(=O)c2cc(Cl)ccc2O)c(Cl)c1 | -0.01 | – | – | – | – | – | –
CCCNc1ccc(NC(=O)c2cc(Cl)ccc2O)c(Cl)c1 | 1.82 | 69.7 | Active | Active | Active | Active | inhibition (SAEC [3]): Active
CCCC(C)(C)Nc1ccc(NC(=O)c2cc(Cl)ccc2O)c(Cl)c1 | 1.81 | 23.7 | – | – | – | – | –
O=C(Nc1ccc(N2CCOCC2)cc1Cl)c1cc(Cl)ccc1O | 1.74 | 89.9 | Active | Active | Active | Active | –
CC(C)(C)OC(=O)N1CCC(CNc2ccc(NC(=O)c3cc(Cl)ccc3O)c(Cl)c2)CC1 | 1.53 | – | – | – | – | – | –
O=C(Nc1ccc(NCc2cc(C(F)(F)F)cc(C(F)(F)F)c2)cc1Cl)c1cc(Cl)ccc1O | 2.59 | 22.9 | – | – | – | – | –
O=C(Nc1ccc(NCCCO)cc1Cl)c1cc(Cl)ccc1O | -0.16 | – | – | – | – | – | –
CS(=O)(=O)CCCn1c(Cn2c(=O)n(CC(F)(F)F)c3ccncc32)cc2cc(Cl)ccc21 | – | – | – | – | – | – | inhibition [8]: inactive; inhibition [9]: Active
CC(C)Nc1ccc(NC(=O)c2cc(Cl)ccc2O)c(Cl)c1 | 1.88 | 82.7 | Active | Active | Active | Active | –
O=C(Nc1ccc(NCc2cccnc2)cc1Cl)c1cc(Cl)ccc1O | 0.54 | – | inactive | inactive | inactive | inactive | inhibition (SAEC [3]): inactive; inhibition (SAEC [10]): inactive; inhibition (SAEC [11]): inactive
O=C(Nc1ccc(NC2CCCC2)cc1Cl)c1cc(Cl)ccc1O | 1.44 | – | – | – | – | – | –
O=C(Nc1ccc(NCC2CCNCC2)cc1Cl)c1cc(Cl)ccc1O | -0.07 | – | – | – | – | – | –
O=C(Nc1ccc(NCc2ccc(F)cc2)cc1Cl)c1cc(Cl)ccc1O | 1.54 | – | – | – | – | – | –
CCCCCCC(C)Nc1ccc(NC(=O)c2cc(Cl)ccc2O)c(Cl)c1 (centres undefined) | 1.16 | 18.6 | – | – | – | – | –
O=C(Nc1ccc(N2CCCC2)cc1Cl)c1cc(Cl)ccc1O | 1.51 | – | – | – | – | – | –
CCCN(CCC)c1ccc(NC(=O)c2cc(Cl)ccc2O)c(Cl)c1 | 1.91 | 323 | Active | Active | Active | Active | inhibition (SAEC [11]): Active
CC1(Nc2ccc(NC(=O)c3cc(Cl)ccc3O)c(Cl)c2)CCCCC1 | 1.82 | 86.5 | Active | Active | inactive | Active | inhibition [12]: inactive; inhibition [13]: inactive; inhibition [14]: Active; inhibition [15]: inactive; inhibition (SAEC [3]): Active; inhibition [16]: Active; inhibition [17]: Active; inhibition [18]: Active; log(activity) [19]: 1.57; inhibition [20]: Active; inhibition [21]: Active; inhibition [22]: Active; inhibition (SAEC [10]): Active; inhibition [23]: Active; inhibition [24]: Active; inhibition [9]: Active; inhibition (SAEC [11]): Active; inhibition [25]: Active
O=C(Nc1ccc(NCc2ccco2)cc1Cl)c1cc(Cl)ccc1O | 2.13 | 76.3 | Active | Active | Active | Active | log(activity) [26]: 1.22; inhibition [13]: Active; inhibition [14]: Active; inhibition [15]: inactive; inhibition [16]: Active; inhibition [17]: Active; inhibition [18]: Active; inhibition [20]: Active; inhibition [21]: Active; inhibition [22]: Active; inhibition [23]: Active; inhibition [24]: Active; inhibition [9]: Active; inhibition [25]: Active; inhibition [27]: Active
